From ChEMBL document CHEMBL3853360, “Combined Interactions with I1-, I2-Imidazoline Binding Sites and α2-Adrenoceptors To Manage Opioid Addiction” (ACS Med Chem Lett, 2016)

What was measured:
Nischarin = Nischarin (Rattus norvegicus, UniProt Q4G017); assay: Displacement of [125I]-p-iodoclonidine from I1 receptor imidazoline binding site in Sprague-Dawley rat kidney cell membranes after 30 mins by liquid scintillation counting
How it was run: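 Radioligand competition binding with pKi determined by displacement. I1 sites: [125I]-p-iodoclonidine on rat kidney membranes. I2 sites: [3H]-2-BFI on rat brain membranes. α2-ARs: [3H]-RX821002 on rat brain membranes.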

Mus musculus = assay: Reduction in morphine dependence acquisition in CD1 mouse assessed as inhibition of naloxone-precipitated teeth chattering frequency at 5 to 10 mg/kg, ip administered 15 mins prior to each morphine challenge relative to control; assay type: functional
How it was run: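 Mice received i.p. test compound (5 or 10 mg/kg) 15 min before each of repeated morphine injections, with vehicle and morphine-only controls. Withdrawal was then precipitated with naloxone. Jumping frequency and somatic signs (rearing, forepaw tremor, teeth chattering; summed frequency) were scored and compared with the morphine group. Data are mean ± SEM of 6–10 animals.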

[1] = biological target: T1, Alpha-2B adrenergic receptor (Homo sapiens) (UniProt P18089); assay: Agonist activity at human alpha2b-AR expressed in CHO cells assessed as rate of acidification after 240 mins by cytosensor microphysiometric analysis relative to (-)-noradrenaline; assay type: cell-based
T1 sequence (whole entry): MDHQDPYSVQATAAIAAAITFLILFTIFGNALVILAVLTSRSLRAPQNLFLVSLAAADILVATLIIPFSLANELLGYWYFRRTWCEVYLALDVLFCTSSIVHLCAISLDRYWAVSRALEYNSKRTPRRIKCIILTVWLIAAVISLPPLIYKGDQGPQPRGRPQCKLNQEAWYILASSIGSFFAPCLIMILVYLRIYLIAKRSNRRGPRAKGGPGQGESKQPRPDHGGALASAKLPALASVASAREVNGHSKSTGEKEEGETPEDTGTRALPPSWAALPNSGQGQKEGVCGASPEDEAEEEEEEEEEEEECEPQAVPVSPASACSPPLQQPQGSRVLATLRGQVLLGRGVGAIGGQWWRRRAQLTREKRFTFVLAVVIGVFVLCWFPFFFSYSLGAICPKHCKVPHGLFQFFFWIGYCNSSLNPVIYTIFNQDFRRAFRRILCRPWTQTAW
How it was run: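 Functional assay in CHO cells stably expressing a single human α2-AR subtype (α2A, α2B or α2C), read on a Cytosensor microphysiometer. Outputs are pEC50, intrinsic activity and, for antagonism, pKb. Intrinsic activity is expressed as a fraction of the full agonist (−)-noradrenaline, set at 1. Values are mean ± SEM of 3–5 separate experiments.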

Chain of Nischarin (Q4G017 whole entry): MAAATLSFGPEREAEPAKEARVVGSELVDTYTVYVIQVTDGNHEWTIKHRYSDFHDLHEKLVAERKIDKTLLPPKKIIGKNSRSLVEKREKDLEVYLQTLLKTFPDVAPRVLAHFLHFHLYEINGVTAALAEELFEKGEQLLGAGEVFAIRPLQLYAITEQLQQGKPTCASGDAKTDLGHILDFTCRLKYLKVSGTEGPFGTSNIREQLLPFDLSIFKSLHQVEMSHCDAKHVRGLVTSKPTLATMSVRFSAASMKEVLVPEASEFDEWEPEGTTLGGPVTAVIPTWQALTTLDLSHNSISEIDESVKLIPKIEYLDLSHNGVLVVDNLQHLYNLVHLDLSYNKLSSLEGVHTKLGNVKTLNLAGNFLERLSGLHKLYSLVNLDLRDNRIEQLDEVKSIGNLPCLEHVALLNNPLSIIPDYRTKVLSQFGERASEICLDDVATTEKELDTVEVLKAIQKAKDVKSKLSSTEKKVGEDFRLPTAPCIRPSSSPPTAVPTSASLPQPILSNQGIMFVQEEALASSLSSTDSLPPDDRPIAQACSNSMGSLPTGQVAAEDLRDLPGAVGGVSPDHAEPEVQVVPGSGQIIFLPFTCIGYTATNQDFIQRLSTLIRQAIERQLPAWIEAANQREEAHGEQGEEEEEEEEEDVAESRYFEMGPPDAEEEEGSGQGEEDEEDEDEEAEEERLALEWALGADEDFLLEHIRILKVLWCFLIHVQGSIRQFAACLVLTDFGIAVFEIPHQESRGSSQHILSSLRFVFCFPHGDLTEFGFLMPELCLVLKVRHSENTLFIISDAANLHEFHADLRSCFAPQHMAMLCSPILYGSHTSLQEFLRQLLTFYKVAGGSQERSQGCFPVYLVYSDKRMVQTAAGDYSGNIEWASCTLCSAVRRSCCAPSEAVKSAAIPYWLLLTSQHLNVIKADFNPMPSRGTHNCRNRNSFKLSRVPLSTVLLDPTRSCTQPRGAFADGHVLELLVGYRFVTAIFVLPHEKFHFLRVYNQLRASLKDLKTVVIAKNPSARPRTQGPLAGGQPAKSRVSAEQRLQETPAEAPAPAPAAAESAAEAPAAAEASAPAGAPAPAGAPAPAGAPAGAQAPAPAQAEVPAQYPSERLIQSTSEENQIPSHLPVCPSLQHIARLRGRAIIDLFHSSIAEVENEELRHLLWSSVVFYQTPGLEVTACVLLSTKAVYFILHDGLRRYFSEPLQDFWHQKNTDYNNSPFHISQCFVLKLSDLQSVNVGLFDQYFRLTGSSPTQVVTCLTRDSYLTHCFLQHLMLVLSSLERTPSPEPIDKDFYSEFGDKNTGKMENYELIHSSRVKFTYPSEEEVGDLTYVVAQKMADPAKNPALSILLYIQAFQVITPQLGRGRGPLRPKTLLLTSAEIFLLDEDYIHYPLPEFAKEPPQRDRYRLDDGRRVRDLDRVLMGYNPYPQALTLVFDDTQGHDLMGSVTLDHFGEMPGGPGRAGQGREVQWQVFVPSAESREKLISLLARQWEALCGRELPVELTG

Cc1ccccc1NCC1=NCCN1
Ki (Nischarin): 2 nM
inhibition (INH) (Mus musculus): 80%
Intrinsic activity [1]: 0.4
